# PubChem BioAssay
# A number with no mark means an inactive call. Inconclusive results are not listed. Activity calls are given as the source filed them.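 The calls were made as follows, unless noted: active = viability increase at or above a cutoff of the median across tested compounds plus 3 SD (cut at about 8.5% in these data, passing the limit was not always enough); inconclusive = some gains above the cutoff, reason not given; inactive = the rest.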
# How the values were obtained:
# [1] = S. cerevisiae growth inhibition in permissive medium (OD615), pilot counter-assay for S. cerevisiae lifespan shortening project, permissive growth control (AID 705;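 active = growth inhibition above 25% in both replicates, a cutoff set 3 SD above the mean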); details: OD615, 24 h, at 10 µM, stronger effect = higher value
# Procedure, shortened: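 System: Engineered DeaD yeast | Buffer or medium: SC raffinose/galactose permissive medium | Doses: 10 µM single dose, 0.25% DMSO | Times: 24 h exposure, 30 °C | Measured by: OD615 turbidity read | Read-out: Yeast growth inhibition indicated by reduced 24 h OD615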
# [2] = S. cerevisiae growth inhibition in restrictive medium, OD615, pilot screen, restrictive growth control, yeast lifespan reduction project (AID 706;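 active = growth inhibition above a set limit, 3 SD over mean compound inhibition, in both replicates, cut at about 43% in these data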;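 also: modified DeaD lifespan yeast strain shifted to restrictive glucose medium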); details: OD615, 48 h, at 10 µM, stronger effect = higher value
# Procedure, shortened: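 Assay system: engineered S. cerevisiae DeaD strain; Buffer or medium: CSMM-D glucose medium; Dosing: 10 µM compound, 0.25% DMSO; Times: cell pre-growth 4 h, compound exposure 48 h, 30 °C; Detection: absorbance (optical density) measured at 615 nm.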
# [3] = doxorubicin toxicity protection in MRP-1 cells – H69AR cells, CellTiter-Glo, duplicate, MRP-1 activator project, pilot screen (AID 807); details: H69AR viability with doxorubicin, CellTiter-Glo luminescence; at 10 µM; stronger effect = higher value;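 also: compound pretreatment 18-22 h then 72 h combined with doxorubicin; 0% = doxorubicin alone and 100% = vehicle without doxorubicin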
# [4] = viability of HCT116 without oncogenic beta-catenin – human colon tumor cells, pilot screen (AID 823;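 active = cell viability at or below a set limit in both duplicate runs, the limit being the all-compound median minus 4 SD, cut at about 23% in these data, passing the limit was not always enough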;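 also: 0% = wells killed by 20 µM Hyamine and 100% = untreated DMSO cell wells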); details: HCT116 beta-catenin knockout viability, CellTiter-Glo, 60 h; at 10 µM; stronger effect = lower value
# [5] = viability of PTEN-null HCT116 cells – cell-based, HCT116 clonal line, CellTiter-Glo, pilot screen (AID 824;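 active = viability at or below 27.92% in each of two runs, the all-compound median minus 4 SD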;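 also: 0% = 20 µM Hyamine control and 100% = vehicle cell control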); details: HCT116 PTEN-deleted viability, 60 h, at 10 µM, stronger effect = lower value
# [6] = RAM pathway blockade in budding yeast – dse1pr::URA3 reporter, 5-FOA selection, pilot screen (AID 869;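 active = inhibition over a set limit, the all-compound mean plus 3 SD, in both replicate runs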;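 also: 0% = DMSO wells with no growth and 100% = 10 µM 1-NA-PP1 with full growth; RAM network block rescues cells from 5-FOA so hits raise OD615 growth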); details: S. cerevisiae dse1pr::URA3 5-FOA growth, OD615, 2 d; at 10 µM; stronger effect = higher value; strain carries analog-sensitive mutant Cbk1 kinase
# [7] = RAM signaling pathway blockade in yeast – S. cerevisiae, Pdr1DBD-CYC8 efflux-inhibited sensitized strain, primary screen (AID 1298;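 active = RAM network inhibition above 8.4% in each of two replicates, 3 SD over the compound average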;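 also: 0% = DMSO untreated cells without growth and 100% = 10 µM 1-NA-PP1 full growth; higher means more yeast growth rescued from 5-FOA killing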); details: S. cerevisiae cbk1-as DSE1-URA3 strain, 5-FOA growth OD615, 2 d; at 50 µM; stronger effect = higher value
Compound,growth inhibition [1],growth inhibition [2],viability increase [3],viability [4],viability [5],inhibition [6],RAM network inhibition [7]
COc1cccc(-c2nc(CS(=O)(=O)CC(=O)NCCC(C)C)c(C)o2)c1,3.72%,7.53%,0.8%,94%,89.1%,0.36%,1.13%
COc1ccc(NC(=O)c2cnc3ccccn3c2=O)cc1OC,-5.08%,4.28%,-0.04%,101%,91.3%,0.665%,1.96%
COc1ccc(NC(=O)Nc2ccc3nccnc3c2)cc1,-13.5%,-17.2%,-4.49%,67.5%,68.7%,1.81%,3.72%
Cc1nn(Cc2ccccc2)c(N)c1-c1ccccc1,-8.39%,-9.23%,-0.57%,95.2%,87.1%,2.53%,2.53%
COc1ccccc1-c1c(C)nn2c(C)cc(C)nc12,-5.75%,-1.54%,-1.88%,97.5%,97.3%,0.895%,1.79%
Fc1ccc(Cc2nnc(-c3cccs3)o2)cc1,-20.1%,-0.63%,0.11%,104%,97.8%,1.93%,12.2%
COc1cc(/C=N/n2cnnc2)ccc1OCCOc1ccccc1,0.295%,1.02%,-3.68%,104%,91.8%,3.07%,5.62%
Oc1cc(Cc2ccccc2)cnc1CN1CCOCC1,1.49%,2.83%,-0.73%,96.8%,87.3%,0.81%,1.51%
Cc1ccc(C)c(C(=O)N(Cc2nc(-c3ccc(Cl)cc3)no2)C(C)C)c1,-8.99%,-16.6%,-0.54%,56.5%,62.6%,1.21%,4.04%
COc1ccc(-n2c(Cc3cc(=O)[nH]c(=O)[nH]3)nnc2SCC(=O)N2CCCC2)cc1,-4.92%,-0.375%,0.36%,101%,97.9%,0.805%,0.42%
Cc1nc2c(c(C)nn2-c2ccccc2)c(C)c1Cl,-4.98%,-5.5%,-2.73%,88.6%,87.9%,3.09%,2.46%
COc1ccc(NC(C)=O)c2nc(C)c(C)nc12,7.39%,-2.71%,-3.32%,98%,93.9%,1.17%,1.29%
COc1ccc(Br)cc1C1CC(=O)N2CN(Cc3ccccc3)CSC2=C1C#N (stereo not drawn),4.47%,12.8%,-4.64%,85%,87.5%,2.63%,4.51%
CCCCn1c(C(C)NC(=O)CC)nc2ccccc21 (stereo not drawn),-12.9%,-3.19%,-3.16%,92.2%,92.7%,0.01%,-0.63%
CN1CCN(CCCNC(=O)c2cc3c(-c4ccc(Cl)cc4)nn(C)c3s2)CC1,-8.24%,-2.25%,-8.21%,2.18% (active),2% (active),0.445%,0.92%
Cc1ccc(-c2noc(CN(C(=O)c3cccc(Br)c3)C(C)C)n2)cc1,0.485%,-2.63%,1.98%,92.5%,85.3%,2.58%,10%
Cc1ccccc1-n1c(C)nc2ccccc21,-17.5%,-1.88%,-0.13%,95.9%,93.7%,1.79%,1.56%
CC(C)Sc1nnc(NC(=O)C2CC2)s1,-12.6%,-3.5%,-0.09%,98.1%,102%,1.93%,3.62%
O=C(Nc1ccccc1Cl)N1CCN(c2ccc3nnc(-c4ccccc4)n3n2)CC1,6.99%,29.4%,-4.19%,79.4%,74.8%,0.435%,2.07%
CCCc1cc(C(=O)NCc2cccs2)no1,-11.4%,21.3%,-3.29%,101%,94.1%,1.34%,0.74%
CCOC(=O)C1CCN(S(=O)(=O)c2cccc3nonc23)CC1,-5.04%,-10.7%,0.01%,100%,96.8%,1.46%,-1.5%
CCOC(=O)C1CCCCN1Cc1cc(Cl)ccc1O (stereo not drawn),-3.16%,-13.2%,0.31%,87%,81%,0.74%,3.98%
CC1CCc2nn(CC(=O)N3CCCCCC3)cc2C1 (stereo not drawn),-3.02%,1.8%,-0.62%,100%,91.4%,1.23%,1.06%
Cc1ccccc1-c1nnc(SCC(=O)Nc2ccc3c(c2)OCCO3)n1N,-1.12%,10.1%,-2.18%,96.7%,91.7%,0.6%,-0.27%
